Series [1] is classed as in vitro ADME, human. Particulars: for % BD (mean ± S.D.): all groups and time points.
A short description of series [2]: Degradation mode of histatins in pooled 1:10 diluted WSS, cationic PAGE. Particulars: 100 μg/mL, 37 °C. The class given is in vitro ADME, human. The method in brief:
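Unstimulated whole saliva from adolescents (n = 8/group: spastic CP with gingivitis, no CP/no gingivitis, no CP with gingivitis) was held on ice ≤3 h, spun at 1,500×g for 2 min then 14,000×g for 20 min at 4 °C, and the supernatant stored at -80 °C. Supernatant was diluted 1:10 in distilled water and pooled by group. Synthetic histatin 1 or 5 (final 100 μg/mL) was incubated at 37 °C for 0–48 h, with aliquots boiled 5 min. Samples were dried, desalted, and run on 20% cationic PAGE; band intensity was compared with time zero.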

For series [3] the following is noted: diluted WSS from periodontally healthy individuals, HPLC, ref McDonald et al. 8, cited from earlier work.
The conditions of series [4]: cited from earlier work.

Where two headings read alike, the source gives them in different places. Ends that are not written are not given here.

With “DSHEKRHHGYRRKFHEKHHSHREFPFYGDYGSNYLYDN [histatin 1]”, in series [1] (during a 48 h interval, 1:10 diluted WSS), the “speed of degradation, G1 relative to G2 and G3” value was 1.78 times. This sequence also showed a share remaining at 48 h, 100 μg/mL in series [1] (human, individual whole saliva supernatant (WSS) diluted 1:10) of 56%. The metabolised at 4 h, 100 μg/mL in series [1] (human, whole saliva supernatant (WSS) diluted 1:10, reduction in band density, G2 and G3 (stated together), 1:10 diluted WSS, 37 °C, printed as after 4 h of incubation) is roughly 14%. In addition, the “% BD (mean ± S.D.)” value in series [1] (saliva of female subjects, 1:10 diluted WSS) was found to be 79.3 ± 23.6%; in series [1] (saliva of male subjects, 1:10 diluted WSS) it was 77.6 ± 20.9%. The “time after which degradation fragments were observed on cationic PAGE” value in series [2] (pooled G2 WSS diluted 1:10) and in series [2] (pooled G3 WSS diluted 1:10) was 8 h in each case. Also, the intact protein degraded is 28% in series [3] (0.5 h) and 83% in series [3] (2 h). For the same sequence, the “histatin 1 degraded” value in series [4] (1.5 h of incubation with WSS) was “approximately 50%”. Further, the “time after which totally degraded” value in series [4] (incubation with WSS) is listed as 40 h.
